According to the EternaBench riboswitch data:

Tested on: MS2 coat protein
Assay: apparent Kd, MS2 coat protein; higher = weaker binding; RNA-MaP array; FMN 200 µM where present
In short: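 The apparent Kd comes from binding curves fitted cluster by cluster, filtered, and summarised as a median. Those curves followed SNAP-549-labelled MS2 coat protein from 0.7 or 1.5 nM, doubling to 3 µM, on Illumina sequencing-chip clusters where stalled E. coli RNA polymerase had transcribed the designs, without and then with constant ligand. The buffer was 100 mM Tris-HCl pH 7.5, 80 mM KCl, 4 mM MgCl2, BSA, DTT, yeast tRNA and Tween-20, and green signal was normalised to red-channel RNA signal and control-cluster median Fmax.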

[1] = designed as: OFF switch for flavin mononucleotide, no ligand
[2] = ligand present: flavin mononucleotide, designed as: OFF switch for flavin mononucleotide
[3] = designed as: ON switch for flavin mononucleotide, no ligand
[4] = ligand present: flavin mononucleotide, designed as: ON switch for flavin mononucleotide

Sequence	apparent Kd [1]	apparent Kd [2]	apparent Kd [3]	apparent Kd [4]
CUCGUGUAAGGAUAUGCGGGCGGGCGCGUUUGUGUUUGUUUGUAGAAGGUACAUGAGGAUCACCCAUGUACUGG	25.5 nM	57.4 nM		
ACAAAUUCUGACAUGAGGAUCACCCAUGUUAGAUUGUUAUGUCAGGAUAUUAUCUGGCAACCAGAUGAGAAGGGACGAUUUGUG			10.6 nM	7.15 nM
UUCAAAUUCGUAGGAUAUGUAUAAAUUUUCUACAUGAGGAUCACCCAUGUUACCAUUUUAAAUUGACAGAAGGACGUAAUCUAA			22.5 nM	8.74 nM
GGUCUGAUAUGAGGAUAUGCUCAGGAUAACUGAGCAGAAGGCAUGUGAAAACAUGAGGAUCACCCAUGUGAUCAAUACAGACCA			141 nM	23.9 nM
GUUGUUACUGAGGAUAUUAUUUUAUUCGACUGAUAAGAAGGCAGUACAUGAGGAUCACCCAUGUGGGUAGCCAG	27.9 nM	170 nM		
GUUUCUAUAAGUUAUAAUAAAUAGUCAGAAGGUGAUACUACGACAUGAGGAUCACCCAUGUUUUUCAAGGAUAUGAUGUUACUC			373 nM	50 nM
UAGGUGUGAGGAUAUGGUAAAGAAAAGAUGAUGAAAGAACUCCAGAAGGCACAUGAGGAUCACCCAUGUAGAUG	26.3 nM	54.5 nM		
GUAGCAUACCGAGGAUAUUCAGGGCGUGGAUAUACAUGAGGAUCACCCAUGUGGCGGAAGCCUAGGGAGAAGGCGGGCUGCUUC			24.6 nM	19.9 nM
UACGGACAUGAGGAUCACCCAUGUGAGGAUAUCGGUACCGAUAGCAUAAUCUGCUCGGCGAGAAGGCACAGCGU	29.8 nM	42.8 nM		
AGCUGUGGCCGAGGAUAUCUAUCCAAAAUAACCGAAAUAUAAUCGGACAUGAGGAUCACCCAUGUAGAGAAGGCGGUCUCAGCA	24.3 nM	37 nM		
CUGAGUAGUCAGGAUAUGCUGUACAAAAGUACAGCAGAAGGGAUUACAUGAGGAUCACCCAUGUUUACUUCAUG	44.8 nM	209 nM		
AGCCUACAUGAGGAUCACCCAUGUCAGGAUAUCUCGCGACGUGUCGGGAACACGUUGCAGAGAAGGGACUCGGG	56.4 nM	69.4 nM		
UUUUAACAUGAGGAUCACCCAUGUGAGGAUAUCGAAAUUUAUAUUAAUAUUAAUUAAUCGAGAAGGCACAUUUU	106 nM	113 nM		
GUUUGAUGAGGAUAUCGAGGUUAGUACAUGAGGAUCACCCAUGUUAUCCAGGUGUCGGUUCGAGAAGGUAUUGGAC	18.4 nM	38.1 nM		
CCGGUGGCGCUAGUGGUGACUGCACAGGAUAUAGCGCUCACAUGAGGAUCACCCAUGUAAGGACGCUAGAAGGGUGAAAGUAUA			59.9 nM	19.9 nM
UUAAAUCAUGUAGGAUAUGCAUGGCGAAGCUACGCAGAAGGACAUGAGGAUCACCCAUGUUCGAGCUACCGAGUUCGGUGGCAA	21.9 nM	122 nM		
CGAUAGGACAGAGGAUAUGCCGAUAGGAUCUACUAUCGAAGAAUCCUCACAUGAGGAUCACCCAUGUAGAAGGCUGUCCUAUCU	7.9 nM	38.1 nM		
AGCGGCGCGGGCCACCGCAGAACCAGAAGGACAUGAGGAUCACCCAUGUAACAAAACAGGGCGGUGUAGGAUAUGGCAGGCUCG	35.9 nM	83.2 nM		
UAUCGUUCCGAGGAUAUGAGGCGACUGGCGCGAUCAGAAGGCGGAACAUGAGGAUCACCCAUGUUCCUUACCUU	12.2 nM	20.5 nM		
GGGCCGAAAGGCCCGCGGGCCCGGCAGGAUAUACAUGAGGAUCACCCAUGUCCGGCGAAAGCCGGGUAGAAGGGCCGGGCCCGC	4.98 nM	5.29 nM		
AAUAAACUCACAGGAUAUAGCAUCGUCGUUGCGAACUUAGCGACGACGAUGCUAGAAGGGUGUAUACAUGAGGAUCACCCAUGU			23 nM	11.2 nM
GGGACUCAAAGAGUACCAAUACGAACAUGAGGAUCACCCAUGUAGGAUAUGCUACUCAAAGAGUAGCAGAAGGACAUGUGCCUA	15.3 nM	82.2 nM		
AAUAACCAAGGAUAUACAUGAGGAUCACCCAUGUGGCGUCUGCGAGCUACAUCCCUUAGUAGAAGGUGGACCAG	23.4 nM	27 nM		
AGGAUUGUGCUAGGAUAUCCAGGUUUGCAGCGAGGAGAAGGAGCACAUGAGGAUCACCCAUGUUCUCAAAGGCCACGGCAAUAU	6.98 nM	13.4 nM		
UUCCAACGAGGAUAUCGAUGGUGGAACAUGAGGAUCACCCAUGUAUGAGAUAUUGUAGUUCGAGAAGGCGUUCAGU	36.9 nM	32.2 nM		
UGUCGGAGCAGAGGAUAUUACAUGAGGAUCACCCAUGUAUGAACCAAUAGCUGGAAAGAGCAAUGUAAGAAGGCUGCUCCGACA	19.7 nM	181 nM		
ACAUGAGGAUCACCCAUGUUAUCCGGGACUUCAAUUGUAUCUAGAAGGCUGUCUGCUUGUUAGUCAGAGGAUAUAGAUUCAAAU	12.4 nM	11.1 nM		
AAAAAACAUGAGGAUCACCCAUGUAAAAAAAUGGGAGGAUAUACAAAAACGAAAGUCAAAGUAGAAGGCCUGAAAA			119 nM	25.6 nM
